The EternaBench riboswitch data

Test system: MS2 coat protein
Assay: apparent Kd, MS2 coat protein; higher = weaker binding; RNA-MaP array; FMN 200 µM where present
Method in brief: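 Stalled E. coli RNA polymerase produced the designs on Illumina sequencing-chip clusters. SNAP-549-labelled MS2 coat protein was added from 0.7 or 1.5 nM, doubling to 3 µM, without and then with constant ligand, in 100 mM Tris-HCl pH 7.5, 80 mM KCl, 4 mM MgCl2, BSA, DTT, yeast tRNA and Tween-20. The apparent Kd is the median of filtered per-cluster fits of green signal normalised to red-channel RNA signal and control-cluster median Fmax.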

[1] = designed as: OFF switch for flavin mononucleotide, no ligand
[2] = ligand present: flavin mononucleotide, designed as: OFF switch for flavin mononucleotide
[3] = designed as: ON switch for flavin mononucleotide, no ligand
[4] = ligand present: flavin mononucleotide, designed as: ON switch for flavin mononucleotide

Sequence: GGGCUGUCAGGAUAUGCUAGUGCUAGUGAAAGCUAGUGCUAGUAGAAGGGACAUGAGGAUCACCCAUGUGGCCC
- apparent Kd [1]: 31.4 nM
- apparent Kd [2]: 30.9 nM

Sequence: GGGCUGUCAGGAUAUGGGCCCGGGCCCGAAAGGGCCCGGGUUUAGAAGGGACAUGAGGAUCACCCAUGUGGCCC
- apparent Kd [1]: 32.5 nM
- apparent Kd [2]: 37.2 nM

Sequence: GGGCUGUCAGGAUAUGGGCCCGGGUUUGAAAGGGCCCGGGCCCAGAAGGGACAUGAGGAUCACCCAUGUGGCCC
- apparent Kd [1]: 36.3 nM
- apparent Kd [2]: 36.4 nM

Sequence: GGGCUGUCAGGAUAUGGGCUCGGGCUCGAAAGGGCUCGGGCUCAGAAGGGACAUGAGGAUCACCCAUGUGGCCC
- apparent Kd [1]: 35.7 nM
- apparent Kd [2]: 32.8 nM

Sequence: GGGUACAUCGGAGGAUAUCAAGUAAAUACAUGAGGAUCACCCAUGUCGAUGGAGACAUCGGAGAUUGAGAAGGCCGAUGUACCG
- apparent Kd [3]: 6 nM
- apparent Kd [4]: 5.42 nM

Sequence: GGGUACAUCGGAGGAUAUCAUGGAAAUACAUGAGGAUCACCCAUGUCGAUGGAGACAUCGGAGAUUGAGAAGGCCGAUGUACCG
- apparent Kd [3]: 27.3 nM
- apparent Kd [4]: 6.38 nM

Sequence: GGGUACAUCGGAGGAUAUCAUGUAAACACAUGAGGAUCACCCAUGUCGAUGGAGACAUCGGAGAUUGAGAAGGCCGAUGUACCG
- apparent Kd [3]: 111 nM
- apparent Kd [4]: 7.62 nM

Sequence: GGGUACAUCGGAGGAUAUCAUGUAAAUACAUGAGGAUCACCCAUGUCGAUGGAGACAUCGGAGAUUCAGAAGGCCGAUGUACCG
- apparent Kd [3]: 108 nM
- apparent Kd [4]: 35.5 nM

Sequence: GGGUACAUCGGAGGAUAUCAUGUAAAUACAUGAGGAUCACCCAUGUCGAUGGAGACAUCGGAGAUUGAGAAGGCCGAUAUACCG
- apparent Kd [3]: 139 nM
- apparent Kd [4]: 9.34 nM

Sequence: GGGUACAUCGGAGGAUAUCAUGUAAAUACAUGAGGAUCACCCAUGUCGAUGGAGACAUCGGAGAUUGAGAAGGCCGAUGCACCG
- apparent Kd [3]: 203 nM
- apparent Kd [4]: 8.97 nM

Sequence: GGGUACAUCGGAGGAUAUCAUGUAAAUACAUGAGGAUCACCCAUGUCGAUGGAUACAUCGGAGAUUGAGAAGGCCGAUGUACCG
- apparent Kd [3]: 13 nM
- apparent Kd [4]: 5.34 nM

Sequence: GGGUACAUCGGAGGAUAUCAUGUAAAUACAUGAGGAUCACCCAUGUCGAUGUAGACAUCGGAGAUUGAGAAGGCCGAUGUACCG
- apparent Kd [3]: 1400 nM
- apparent Kd [4]: 52 nM

Sequence: GGGUACAUCGGAGGAUAUCAUGUACAUACAUGAGGAUCACCCAUGUCGAUGGAGACAUCGGAGAUUGAGAAGGCCGAUGUACCG
- apparent Kd [3]: 230 nM
- apparent Kd [4]: 9.27 nM

Sequence: GGGUACAUCGGAGGAUAUCGUGUAAAUACAUGAGGAUCACCCAUGUCGAUGGAGACAUCGGAGAUUGAGAAGGCCGAUGUACCG
- apparent Kd [3]: 123 nM
- apparent Kd [4]: 8.12 nM

Sequence: GGGUAGUGAGGAUAUCGUUGUUAGGAGGAGUAGGUAGGAGGCGAGAAGGCACAUGAGGAUCACCCAUGUAUGAG
- apparent Kd [1]: 29.2 nM
- apparent Kd [2]: 30.4 nM

Sequence: GGGUCAACAUGAGGAUCACCCAUGUAGGAUAUCGCUAUUGUAAUCAUGAAACAUGAUUACAAUAGCGAGAAGGACAUAUGCUUU
- apparent Kd [1]: 12.3 nM
- apparent Kd [2]: 25.4 nM

Sequence: GGGUCAUAUGUUAGGAUAUUGGAGGCAAGUGCCGUUAAGAAGGAACAUGAGGAUCACCCAUGUCUAACUGACUU
- apparent Kd [1]: 34.5 nM
- apparent Kd [2]: 66 nM

Sequence: GGGUGACAUGAGGAUCACCCAUGUCAGGAUAUGAUACUAUGUACUUCGGUACAUAGUAUCAGAAGGGACAUAAA
- apparent Kd [1]: 104 nM
- apparent Kd [2]: 27.1 nM

Sequence: GGUACCAUCACAGGAUAUGCUUUUCUUUGGGAAGCAGAAGGGUGUAACAUGAGGAUCACCCAUGUGGUACCAGGGCGUGAGCCC
- apparent Kd [3]: 170 nM
- apparent Kd [4]: 14.8 nM

Sequence: GGUACCUUCACAGGAUAUGCUAUCCUUUGGGUAGCAGAAGGGUGAUACAUGAGGAUCACCCAUGUGGUGCCAGGGCGUGAGCCC
- apparent Kd [3]: 1090 nM
- apparent Kd [4]: 305 nM

Sequence: GGUACCUUCACAGGAUAUGCUAUGCUUUGCGUAGCAGAAGGGUGAUACAUGAGGAUCACCCAUGUGGUGCCAGGGCGUGAGCCC
- apparent Kd [3]: 283 nM
- apparent Kd [4]: 278 nM

Sequence: GGUACGUCCACAGGAUAUGCGAAACAAGAAACCGCAGAAGGGUGAGGCGUCAGGACCCUGGACAUGAGGAUCACCCAUGUGCGU
- apparent Kd [3]: 113 nM
- apparent Kd [4]: 15.4 nM

Sequence: GGUACUCAAAGAGUACAAGGUCGAACAUGAGGAUCACCCAUGUAGGAUAUGCUAAGCAAGAAGUAGCAGAAGGACAUGUGCAGC
- apparent Kd [1]: 17.7 nM
- apparent Kd [2]: 59.5 nM
